From ChEMBL document CHEMBL1144241, “Deuterium isotope effects for the oxidation of 1-methyl-3-phenyl-3-pyrrolinyl analogues by monoamine oxidase B” (Bioorg Med Chem, 2008)

Tests used:
[1] = Metabolic stability in (R)-deprenyl pre-inactivated baboon liver mitochondrial fraction assessed as pyrrolyl oxidation product at 50 uM after 10 mins by HPLC analysis; type: ADME, Papio
Papio [2] = assay: Deuterium isotope effect on Vmax/Km for baboon liver mitochondrial MAOB assessed as oxidation of 1-methyl-3-(4-fluorophenyl-3-pyrroline by HPLC/UV analysis; conditions: tested as the 2H-labelled form
Papio [3] = assay: Activity of baboon liver mitochondrial MAOB by HPLC/UV analysis
In short: (§1)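 Enzyme source was baboon liver mitochondria (no MAO-A inactivation), at 0.15 mg protein/mL in 100 mM sodium phosphate, pH 7.4. Substrate oxalate salts were tested at eight concentrations, 12.5–2000 µM, for 10 min at 37 °C, then stopped with trichloroacetic acid and centrifuged. Pyrrolyl products were measured by HPLC-UV at 270 nm against calibration curves. Initial rates were fitted to Michaelis–Menten, in triplicate, mean ± SEM.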

Papio [4] = assay: Activity of baboon liver mitochondrial MAOB per mg of mitochondria by HPLC/UV analysis; in short: as §1
Papio [5] = assay: Activity of baboon liver mitochondrial MAOB per mg of mitochondria assessed as oxidation of 1-methyl-3-(4-fluorophenyl-3-pyrroline by HPLC/UV analysis; conditions: tested as the 2H-labelled form
In short: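 Baboon liver mitochondrial fraction as MAO-B source (no MAO-A activity; protein by Bradford), 0.15 mg protein/mL, in 100 mM sodium phosphate pH 7.4. Substrate as oxalate salt at eight concentrations, 12.5–2000 µM. Incubated 10 min at 37 °C; stopped with trichloroacetic acid. Pyrrolyl product quantified by HPLC-UV at 270 nm against calibration curve. Triplicates; Michaelis–Menten fit for Km and Vmax (nmol/min-mg mitochondria).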

[6] = Metabolic stability in (R)-deprenyl pre-inactivated baboon liver mitochondrial fraction assessed as oxidation to 1-methyl-3-phenylpyrrole; type: ADME, Papio
Papio [7] = assay: Activity of baboon liver mitochondrial MAOB per mg of mitochondria assessed as oxidation of 1-methyl-3-phenyl-3-pyrroline by HPLC/UV analysis; conditions: tested as the 2H-labelled form; in short: as §1
Papio [8] = assay: Ratio of Vmax to Km for baboon liver mitochondrial MAOB assessed as oxidation of 1-methyl-3-phenyl-3-pyrroline by HPLC/UV analysis; conditions: tested as the 2H-labelled form; in short: as §1

SMILES	Activity [1]	D(Vmax/Km) isotope effect (Papio [2])	Km (Papio [3])	Km (Papio [3]; tested as the 2H-labelled form)	Vmax (Papio [4])	Vmax (Papio [4]; tested as the 2H-labelled form)	D(Km) isotope effect (Papio [5])	D(Vmax) isotope effect (Papio [5])	Activity [6]	Km (Papio [7])	Vmax (Papio [7])	Vmax/Km (Papio [8])
[2H]C1=C(c2ccccc2)C([2H])([2H])N(C)C1([2H])[2H]	2.6%	–	–	–	–	–	–	–	–	–	–	–
CN1CC=C(c2ccc(F)cc2)C1	–	3.37	87.2 µM	73.8 µM	15.7 nmol/min	3.96 nmol/min	1.19	3.98	–	–	–	–
CN1CC=C(c2ccccc2)C1	–	–	118 µM	157 µM	9.07 nmol/min	2.11 nmol/min	–	–	8.4%	0.8 µM	4.29 nmol/min	5.71 nmol/min.µM
